According to paper PMC6127844 (Journal of Enzyme Inhibition and Medicinal Chemistry, 2018):
Where two headings read alike, the source gives them in different places.

Legend:
[1] = physiological pH, CL/CM=10, CM=1 μM; cited from earlier work
SH-SY5Y cells = assay: Concentration screening for nontoxic concentration; type: cell-based, human; conditions: 24 h, MTT
Method in brief: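 SH-SY5Y human neuroblastoma cells grown in DMEM with 10% heat-inactivated FCS, penicillin and streptomycin at 37 °C in 5% CO2. Plated at 0.12 × 10^6 cells/ml. Test compound from 25 mM DMSO stock, screened at 5 to 30 μM. MTT (0.5 mg/ml) for 3 h at 37 °C; formazan dissolved in 0.04 M HCl/isopropanol and read at 570 nm. Expressed as % of untreated cells.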

[2] = Antioxidant activity, DPPH radical scavenging; conditions: read-out: DPPH radical scavenging EC50
Method in brief: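 DPPH at 0.002% in methanol mixed with the test compound in methanol at five concentrations. Incubated 30 min at RT, protected from light. Absorbance read at 517 nm against a methanol blank. %AA = 100×(A_DPPH − A_sol)/A_DPPH. Run in duplicate. EC50 taken from a plot of antioxidant activity against compound concentration.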

Aβ1–42 [3] = target: T1, Aβ1–42 (Homo sapiens, UniProt P05067); conditions: cited from earlier work
T1 sequence (P05067 672-713): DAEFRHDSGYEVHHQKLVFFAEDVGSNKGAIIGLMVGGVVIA

[4] = read-out: DPPH radical scavenging EC50, cited from earlier work
Aβ1–42 [5] = target: T1, Aβ1–42; assay: TEM imaging of Aβ1–42 aggregation
Method in brief: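 Aβ1–42 film dissolved by sonication in CH3CN/NaCl/NH4OH and diluted in 50 mM HEPES, pH 6.6. Mixed with test compound, with or without CuCl2, and incubated 24 h at 37 °C with gentle shaking. Sample applied to formvar/carbon Cu grids for 2 min at RT, washed with water and stained with 1% uranyl acetate for 1 min. Imaged at 200 kV, 10000–20000×.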

Aβ1–42 [6] = target: T1, Aβ1–42; assay: Inhibition of Cu; type: biochemical; conditions: read-out: Inhibition of Aβ aggregation in the presence of copper(II)
Method in brief: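 Aβ1–42 pretreated with HFIP, held as stock in CH3CN/Na2CO3/NaOH, then diluted to 40 μM in 0.215 M phosphate, pH 8.0. Incubated 24 h at 37 °C with or without test compound (80 μM), with CuCl2 (40 μM) for the Cu(II) condition. ThT (5 μM, glycine–NaOH pH 8.5) fluorescence read at 446/485 nm, corrected for peptide-free blanks. % inhibition taken versus no compound; mean ± SEM of duplicates from two experiments.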

O=C(NCCN1CCN(Cc2ccccc2)CC1)c1ccc2[nH]c(-c3ccccc3O)nc2c1 [Compound 2, N-(2-(4-benzylpiperazin-1-yl)ethyl)-2-(2-hydroxyphenyl)-1H-benzo[d]imidazole-5-carboxamide]
pCu [1]: 11.4
Highest nontoxic concentration (SH-SY5Y cells): 5 µM
EC50 [2]: 594 ± 4 µM
Aβ aggregates seen by TEM (Aβ1–42 [3]; absence of copper): a reduction of Aβ aggregates was also observed
Aβ aggregates seen by TEM (Aβ1–42 [3]; presence of copper): reduction of Aβ aggregates

Cc1c(C)c2c(c(C)c1O)CCC(C)(C(=O)O)O2 (stereo not drawn) [Trolox]
EC50 ([4]; same experimental method): 15 µM

COc1cccc2cc(C(=O)NCCN3CCN(Cc4ccccc4)CC3)oc12 [Compound 7, N-(2-(4-benzylpiperazin-1-yl)ethyl)-7-methoxybenzofuran-2-carboxamide]
Highest nontoxic concentration (SH-SY5Y cells): 30 µM

COc1cccc2cc(C(=O)NCC3CCN(Cc4ccccc4)CC3)oc12 [Compound 6, N-((1-benzylpiperidin-4-yl)methyl)-7-methoxy-benzofuran-2-carboxamide]
Highest nontoxic concentration (SH-SY5Y cells): 20 µM

O=C(NCC1CCN(Cc2ccccc2)CC1)c1ccc2[nH]c(-c3ccccc3O)nc2c1 [Compound 1, N-((1-benzylpiperidin-4-yl)methyl)-2-(2-hydroxyphenyl)-1H-benzo[d]imidazole-5-carboxamide]
Aβ aggregates seen by TEM (Aβ1–42 [5]; absence of copper): quite sparse
Aβ aggregates seen by TEM (Aβ1–42 [5]; presence of copper): reduction of Aβ aggregates
Highest nontoxic concentration (SH-SY5Y cells): 2.5 µM

O=C(NCC1CCN(Cc2ccccc2)CC1)c1cc2ccccc2o1 [Compound 4, N-((1-benzylpiperidin-4-yl)methyl)benzofuran-2-carboxamide]
Highest nontoxic concentration (SH-SY5Y cells): 30 µM

O=C(NCCN1CCN(Cc2ccccc2)CC1)c1cc2cccc(O)c2o1 [Compound 3, N-(2-(4-benzylpiperazin-1-yl)ethyl)-7-hydroxybenzofuran-2-carboxamide]
inhibition (Aβ1–42 [6]): 35.5%

O=C(NCCN1CCN(Cc2ccccc2)CC1)c1cc2ccccc2o1 [Compound 5, N-(2-(4-benzylpiperazin-1-yl)ethyl)benzofuran-2-carboxamide]
Highest nontoxic concentration (SH-SY5Y cells): 30 µM

Nc1c2c(nc3ccccc13)CCCC2 [Tacrine, tacrine]
EC50 [4]: > 1000 µM
